ChEMBL document CHEMBL1138533 (Antimicrob Agents Chemother, 2007)

Assays:
Assay type in all cases: ADME, organism-based
[1] = Drug concentration in beta lactamase-positive Haemophilus influenzae pharmacokinetic simulation model dosed as amoxicillin-clavulanic acid at simulated human serum concentration of 2000/125 mg, po bid after 10 hrs
[2] = Half life of free unbound fraction in beta lactamase-negative Haemophilus influenzae pharmacokinetic simulation model dosed as amoxicillin-clavulanic acid at simulated human serum concentration of 2000/125 mg, po bid after 48 hrs; conditions: read-out: ft1/2 (converted)
[3] = Drug concentration in beta lactamase-negative Haemophilus influenzae pharmacokinetic simulation model dosed as amoxicillin-clavulanic acid at simulated human serum concentration of 2000/125 mg, po bid after 2 hrs; conditions: in vivo
[4] = Unbound drug concentration in beta lactamase-negative Haemophilus influenzae pharmacokinetic simulation model dosed as amoxicillin-clavulanic acid at simulated human serum concentration of 2000/125 mg, po bid after 6 hrs
Procedure, shortened: (§1)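 Two-compartment hollow-fibre dynamic model at 37°C, Haemophilus test medium; total or free serum profiles of oral bid regimens simulated over 48 h by computer-controlled peristaltic dilution. […] Parameters from noncompartmental analysis: Cmax/Tmax observed, AUC0-24 by linear-log trapezoidal rule. Triplicate.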

[5] = Cmax in beta lactamase-negative Haemophilus influenzae pharmacokinetic simulation model dosed as amoxicillin-clavulanic acid at simulated human serum concentration of 2000/125 mg, po bid after 48 hrs
[6] = Tmax in beta lactamase-negative Haemophilus influenzae pharmacokinetic simulation model dosed as amoxicillin-clavulanic acid at simulated human serum concentration of 2000/125 mg, po bid after 48 hrs; procedure, shortened: as §1
[7] = fTmax in beta lactamase-negative Haemophilus influenzae pharmacokinetic simulation model dosed as amoxicillin-clavulanic acid at simulated human serum concentration of 2000/125 mg, po bid after 48 hrs; conditions: read-out: fTmax; procedure, shortened: as §1
[8] = Drug concentration in beta lactamase-positive Haemophilus influenzae pharmacokinetic simulation model dosed as amoxicillin-clavulanic acid at simulated human serum concentration of 2000/125 mg, po bid after 6 hrs; conditions: in vivo
[9] = fCmax in beta lactamase-negative Haemophilus influenzae pharmacokinetic simulation model dosed as amoxicillin-clavulanic acid at simulated human serum concentration of 2000/125 mg, po bid after 48 hrs; conditions: in vivo; procedure, shortened: as §1
[10] = Unbound drug concentration in beta lactamase-positive Haemophilus influenzae pharmacokinetic simulation model dosed as amoxicillin-clavulanic acid at simulated human serum concentration of 2000/125 mg, po bid after 8 hrs; conditions: in vivo; procedure, shortened: as §1
[11] = Cmax in beta lactamase-positive Haemophilus influenzae pharmacokinetic simulation model dosed as amoxicillin-clavulanic acid at simulated human serum concentration of 2000/125 mg, po bid after 48 hrs
[12] = Unbound drug concentration in beta lactamase-negative Haemophilus influenzae pharmacokinetic simulation model dosed as amoxicillin-clavulanic acid at simulated human serum concentration of 2000/125 mg, po bid after 3 hrs; procedure, shortened: as §1
[13] = Unbound drug concentration in beta lactamase-negative Haemophilus influenzae pharmacokinetic simulation model dosed as amoxicillin-clavulanic acid at simulated human serum concentration of 2000/125 mg, po bid after 2 hrs; procedure, shortened: as §1
[14] = Drug concentration in beta lactamase-positive Haemophilus influenzae pharmacokinetic simulation model dosed as amoxicillin-clavulanic acid at simulated human serum concentration of 2000/125 mg, po bid after 1 hr; conditions: in vivo
[15] = fCmax in beta lactamase-positive Haemophilus influenzae pharmacokinetic simulation model dosed as amoxicillin-clavulanic acid at simulated human serum concentration of 2000/125 mg, po bid after 48 hrs; conditions: in vivo; procedure, shortened: as §1
[16] = fAUC (0 to 24 hrs) in beta lactamase-positive Haemophilus influenzae pharmacokinetic simulation model dosed as amoxicillin-clavulanic acid at simulated human serum concentration of 2000/125 mg, po bid after 48 hrs; conditions: in vivo; procedure, shortened: as §1
[17] = Unbound drug concentration in beta lactamase-positive Haemophilus influenzae pharmacokinetic simulation model dosed as amoxicillin-clavulanic acid at simulated human serum concentration of 2000/125 mg, po bid after 1 hr; procedure, shortened: as §1
[18] = AUC (0 to 24 hrs) in beta lactamase-negative Haemophilus influenzae pharmacokinetic simulation model dosed as amoxicillin-clavulanic acid at simulated human serum concentration of 2000/125 mg, po bid after 48 hrs
[19] = AUC (0 to 24 hrs) in beta lactamase-positive Haemophilus influenzae pharmacokinetic simulation model dosed as amoxicillin-clavulanic acid at simulated human serum concentration of 2000/125 mg, po bid after 48 hrs
[20] = Unbound drug concentration in beta lactamase-positive Haemophilus influenzae pharmacokinetic simulation model dosed as amoxicillin-clavulanic acid at simulated human serum concentration of 2000/125 mg, po bid after 6 hrs; conditions: in vivo; procedure, shortened: as §1
[21] = Unbound drug concentration in beta lactamase-positive Haemophilus influenzae pharmacokinetic simulation model dosed as amoxicillin-clavulanic acid at simulated human serum concentration of 2000/125 mg, po bid after 1.5 hr; procedure, shortened: as §1
[22] = Unbound drug concentration in beta lactamase-negative Haemophilus influenzae pharmacokinetic simulation model dosed as amoxicillin-clavulanic acid at simulated human serum concentration of 2000/125 mg, po bid after 1.5 hr; procedure, shortened: as §1
[23] = Unbound drug concentration in beta lactamase-negative Haemophilus influenzae pharmacokinetic simulation model dosed as amoxicillin-clavulanic acid at simulated human serum concentration of 2000/125 mg, po bid after 8 hrs; procedure, shortened: as §1
[24] = Unbound drug concentration in beta lactamase-negative Haemophilus influenzae pharmacokinetic simulation model dosed as amoxicillin-clavulanic acid at simulated human serum concentration of 2000/125 mg, po bid after 12 hrs; procedure, shortened: as §1
[25] = Protein binding in beta lactamase-negative Haemophilus influenzae pharmacokinetic simulation model dosed as amoxicillin-clavulanic acid at simulated human serum concentration of 2000/125 mg, po bid after 48 hrs; conditions: read-out: PB (converted)
[26] = Drug concentration in beta lactamase-negative Haemophilus influenzae pharmacokinetic simulation model dosed as amoxicillin-clavulanic acid at simulated human serum concentration of 2000/125 mg, po bid after 1 hr
[27] = Unbound drug concentration in beta lactamase-positive Haemophilus influenzae pharmacokinetic simulation model dosed as amoxicillin-clavulanic acid at simulated human serum concentration of 2000/125 mg, po bid after 3 hrs; conditions: in vivo; procedure, shortened: as §1
[28] = Unbound drug concentration in beta lactamase-negative Haemophilus influenzae pharmacokinetic simulation model dosed as amoxicillin-clavulanic acid at simulated human serum concentration of 2000/125 mg, po bid after 4 hrs; procedure, shortened: as §1
[29] = Unbound drug concentration in beta lactamase-positive Haemophilus influenzae pharmacokinetic simulation model dosed as amoxicillin-clavulanic acid at simulated human serum concentration of 2000/125 mg, po bid after 4 hrs; procedure, shortened: as §1
[30] = Drug concentration in beta lactamase-negative Haemophilus influenzae pharmacokinetic simulation model dosed as amoxicillin-clavulanic acid at simulated human serum concentration of 2000/125 mg, po bid after 3 hrs; conditions: in vivo
[31] = fAUC (0 to 24 hrs) in beta lactamase-negative Haemophilus influenzae pharmacokinetic simulation model dosed as amoxicillin-clavulanic acid at simulated human serum concentration of 2000/125 mg, po bid after 48 hrs; conditions: in vivo; procedure, shortened: as §1
[32] = Drug concentration in beta lactamase-positive Haemophilus influenzae pharmacokinetic simulation model dosed as amoxicillin-clavulanic acid at simulated human serum concentration of 2000/125 mg, po bid after 12 hrs; conditions: in vivo
[33] = Drug concentration in beta lactamase-negative Haemophilus influenzae pharmacokinetic simulation model dosed as amoxicillin-clavulanic acid at simulated human serum concentration of 2000/125 mg, po bid after 10 hrs; conditions: in vivo
[34] = Unbound drug concentration in beta lactamase-negative Haemophilus influenzae pharmacokinetic simulation model dosed as amoxicillin-clavulanic acid at simulated human serum concentration of 2000/125 mg, po bid after 1 hr; procedure, shortened: as §1
[35] = Unbound drug concentration in beta lactamase-negative Haemophilus influenzae pharmacokinetic simulation model dosed as amoxicillin-clavulanic acid at simulated human serum concentration of 2000/125 mg, po bid after 10 hrs; procedure, shortened: as §1
[36] = Unbound drug concentration in beta lactamase-positive Haemophilus influenzae pharmacokinetic simulation model dosed as amoxicillin-clavulanic acid at simulated human serum concentration of 2000/125 mg, po bid after 10 hrs; conditions: in vivo; procedure, shortened: as §1
[37] = Drug concentration in beta lactamase-positive Haemophilus influenzae pharmacokinetic simulation model dosed as amoxicillin-clavulanic acid at simulated human serum concentration of 2000/125 mg, po bid after 4 hrs; conditions: in vivo
[38] = Unbound drug concentration in beta lactamase-positive Haemophilus influenzae pharmacokinetic simulation model dosed as amoxicillin-clavulanic acid at simulated human serum concentration of 2000/125 mg, po bid after 2 hrs; conditions: in vivo; procedure, shortened: as §1
[39] = Unbound drug concentration in beta lactamase-positive Haemophilus influenzae pharmacokinetic simulation model dosed as amoxicillin-clavulanic acid at simulated human serum concentration of 2000/125 mg, po bid after 12 hrs; conditions: in vivo; procedure, shortened: as §1
[40] = Half life in beta lactamase-negative Haemophilus influenzae pharmacokinetic simulation model dosed as amoxicillin-clavulanic acid at simulated human serum concentration of 2000/125 mg, po bid after 48 hrs
[41] = Drug concentration in beta lactamase-positive Haemophilus influenzae pharmacokinetic simulation model dosed as amoxicillin-clavulanic acid at simulated human serum concentration of 2000/125 mg, po bid after 3 hrs; conditions: in vivo

O=C(O)[C@H]1/C(=C/CO)O[C@@H]2CC(=O)N21 [CLAVULANIC ACID]
Drug uptake [1]: < 0.03 µg/mL
half-life [2]: 1 h
Drug uptake [3]: 1.4 µg/mL
Drug uptake [4]: 0.1 µg/mL
Cmax [5]: 2100 ng/mL
Tmax [6]: 1.5 h
Tmax [7]: 1.5 h
Drug uptake [8]: 0.1 µg/mL
fCmax [9]: 1.5 µg/mL
Drug uptake [10]: < 0.03 µg/mL
Cmax [11]: 2100 ng/mL
Drug uptake [12]: 0.5 µg/mL
Drug uptake [13]: 1 µg/mL
Drug uptake [14]: 1.2 µg/mL
fCmax [15]: 1.4 µg/mL
fAUC [16]: 2800 ng·h/mL
Drug uptake [17]: 0.9 µg/mL
AUC at 24 h [18]: 4700 ng·h/mL
AUC at 24 h [19]: 4500 ng·h/mL
Drug uptake [20]: 0.1 µg/mL
Drug uptake [21]: 1.4 µg/mL
Drug uptake [22]: 1.5 µg/mL
Drug uptake [23]: < 0.03 µg/mL
Drug uptake [24]: < 0.03 µg/mL
fraction unbound at 48 h [25]: 0.75
Drug uptake [26]: 1.3 µg/mL
Drug uptake [27]: 0.4 µg/mL
Drug uptake [28]: 0.2 µg/mL
Drug uptake [29]: 0.1 µg/mL
Drug uptake [30]: 0.7 µg/mL
fAUC [31]: 2900 ng·h/mL
Drug uptake [32]: < 0.03 µg/mL
Drug uptake [33]: < 0.03 µg/mL
Drug uptake [34]: 0.9 µg/mL
Drug uptake [35]: < 0.03 µg/mL
Drug uptake [36]: < 0.03 µg/mL
Drug uptake [37]: 0.4 µg/mL
Drug uptake [38]: 1 µg/mL
Drug uptake [39]: < 0.03 µg/mL
half-life [40]: 1 h
Drug uptake [41]: 0.7 µg/mL

CC1(C)S[C@@H]2[C@H](NC(=O)[C@H](N)c3ccc(O)cc3)C(=O)N2[C@H]1C(=O)O [AMOXICILLIN]
Drug uptake [1]: < 0.03 µg/mL
half-life [2]: 1.4 h
Drug uptake [3]: 15.5 µg/mL
Drug uptake [4]: 5 µg/mL
Cmax [5]: 17200 ng/mL
Tmax [6]: 1.5 h
Tmax [7]: 1.5 h
Drug uptake [8]: 2.1 µg/mL
fCmax [9]: 13.6 µg/mL
Drug uptake [10]: < 0.03 µg/mL
Cmax [11]: 17400 ng/mL
Drug uptake [12]: 10.1 µg/mL
Drug uptake [13]: 11.8 µg/mL
Drug uptake [14]: 11.6 µg/mL
fCmax [15]: 13.3 µg/mL
fAUC [16]: 22500 ng·h/mL
Drug uptake [17]: 9.9 µg/mL
AUC at 24 h [18]: 73100 ng·h/mL
AUC at 24 h [19]: 48700 ng·h/mL
Drug uptake [20]: < 0.03 µg/mL
Drug uptake [21]: 13.3 µg/mL
Drug uptake [22]: 13.6 µg/mL
Drug uptake [23]: 1.7 µg/mL
Drug uptake [24]: 0.3 µg/mL
Drug uptake [26]: 11.6 µg/mL
Drug uptake [27]: 2.9 µg/mL
Drug uptake [28]: 8.2 µg/mL
Drug uptake [29]: 0.8 µg/mL
fAUC [31]: 60700 ng·h/mL
Drug uptake [32]: < 0.03 µg/mL
Drug uptake [33]: 0.8 µg/mL
Drug uptake [34]: 10.4 µg/mL
Drug uptake [35]: 0.6 µg/mL
Drug uptake [36]: < 0.03 µg/mL
Drug uptake [37]: 5.5 µg/mL
Drug uptake [38]: 7.8 µg/mL
Drug uptake [39]: < 0.03 µg/mL
half-life [40]: 1.3 h
Drug uptake [41]: 10.5 µg/mL
